ChEMBL document CHEMBL4014298, “Discovery of a series of 8-(1-phenylpyrrolidin-2-yl)-6-carboxamide-2-morpholino-4H-chromen-4-one as PI3Kβ/δ inhibitors for the treatment of PTEN-deficient tumours” (Bioorg Med Chem Lett, 2017)

Experiments:
[1] = Intrinsic clearance in human hepatocytes assessed per million cells; type: ADME, cell-based, Hepatocyte; details: read-out: CLH
[2] = Lipophilicity, log D of the compound at pH 7.4; details: buffer
[3] = target: T1, Phosphatidylinositol 4,5-bisphosphate 3-kinase catalytic subunit beta isoform (Homo sapiens, UniProt P42338); experiment: Inhibition of PI3Kbeta in PTEN-deficient human MDA-MB-468 cells assessed as decrease in AKT phosphorylation at Ser473 measured after 2 hrs
T1 sequence (P42338 whole entry, canonical isoform): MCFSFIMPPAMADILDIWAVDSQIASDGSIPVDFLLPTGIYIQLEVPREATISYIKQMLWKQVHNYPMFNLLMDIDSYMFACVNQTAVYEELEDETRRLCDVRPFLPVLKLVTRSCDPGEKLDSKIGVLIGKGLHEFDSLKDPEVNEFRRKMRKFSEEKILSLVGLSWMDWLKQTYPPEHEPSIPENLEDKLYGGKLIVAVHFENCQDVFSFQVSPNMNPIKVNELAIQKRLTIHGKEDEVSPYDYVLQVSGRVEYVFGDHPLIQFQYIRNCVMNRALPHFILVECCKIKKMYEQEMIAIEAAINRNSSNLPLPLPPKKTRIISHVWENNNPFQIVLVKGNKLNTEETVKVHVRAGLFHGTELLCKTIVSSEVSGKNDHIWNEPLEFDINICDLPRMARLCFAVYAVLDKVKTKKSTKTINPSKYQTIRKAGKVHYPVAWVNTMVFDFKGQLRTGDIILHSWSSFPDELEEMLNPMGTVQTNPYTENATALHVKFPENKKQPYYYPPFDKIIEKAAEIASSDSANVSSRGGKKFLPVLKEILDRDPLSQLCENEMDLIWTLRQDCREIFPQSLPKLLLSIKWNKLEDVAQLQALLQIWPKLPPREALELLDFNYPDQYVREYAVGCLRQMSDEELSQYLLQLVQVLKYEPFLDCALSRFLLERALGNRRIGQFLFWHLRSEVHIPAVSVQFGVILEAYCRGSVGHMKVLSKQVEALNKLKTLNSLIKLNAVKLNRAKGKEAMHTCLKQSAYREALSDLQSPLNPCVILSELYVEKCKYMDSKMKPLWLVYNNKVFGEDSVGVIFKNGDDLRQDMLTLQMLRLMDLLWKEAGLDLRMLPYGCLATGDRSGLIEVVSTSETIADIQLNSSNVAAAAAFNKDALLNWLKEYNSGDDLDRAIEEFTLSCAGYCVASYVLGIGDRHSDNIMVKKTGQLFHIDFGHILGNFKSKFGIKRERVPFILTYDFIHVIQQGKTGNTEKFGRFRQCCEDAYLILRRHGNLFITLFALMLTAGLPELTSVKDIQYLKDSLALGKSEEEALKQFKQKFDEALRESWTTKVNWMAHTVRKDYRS

[4] = Inhibition of PI3Kalpha mutant in human BT474 cells assessed as decrease in AKT phosphorylation at Thr308 after 2 hrs; type: cell-based; details: BT-474, 2 h
[5] = Oral bioavailability in mouse blood at 30 umol/kg; type: ADME, organism-based
[6] = target: Phosphatidylinositol 4,5-bisphosphate 3-kinase catalytic subunit alpha isoform (Homo sapiens, UniProt P42336); experiment: Inhibition of recombinant human PI3Kalpha using PIP2 as substrate preincubated for 20 mins followed by substrate addition measured after 80 mins in presence of ATP by Kinase Glo luminescence assay
Chain of Phosphatidylinositol 4,5-bisphosphate 3-kinase catalytic subunit alpha isoform (P42336 whole entry, canonical isoform): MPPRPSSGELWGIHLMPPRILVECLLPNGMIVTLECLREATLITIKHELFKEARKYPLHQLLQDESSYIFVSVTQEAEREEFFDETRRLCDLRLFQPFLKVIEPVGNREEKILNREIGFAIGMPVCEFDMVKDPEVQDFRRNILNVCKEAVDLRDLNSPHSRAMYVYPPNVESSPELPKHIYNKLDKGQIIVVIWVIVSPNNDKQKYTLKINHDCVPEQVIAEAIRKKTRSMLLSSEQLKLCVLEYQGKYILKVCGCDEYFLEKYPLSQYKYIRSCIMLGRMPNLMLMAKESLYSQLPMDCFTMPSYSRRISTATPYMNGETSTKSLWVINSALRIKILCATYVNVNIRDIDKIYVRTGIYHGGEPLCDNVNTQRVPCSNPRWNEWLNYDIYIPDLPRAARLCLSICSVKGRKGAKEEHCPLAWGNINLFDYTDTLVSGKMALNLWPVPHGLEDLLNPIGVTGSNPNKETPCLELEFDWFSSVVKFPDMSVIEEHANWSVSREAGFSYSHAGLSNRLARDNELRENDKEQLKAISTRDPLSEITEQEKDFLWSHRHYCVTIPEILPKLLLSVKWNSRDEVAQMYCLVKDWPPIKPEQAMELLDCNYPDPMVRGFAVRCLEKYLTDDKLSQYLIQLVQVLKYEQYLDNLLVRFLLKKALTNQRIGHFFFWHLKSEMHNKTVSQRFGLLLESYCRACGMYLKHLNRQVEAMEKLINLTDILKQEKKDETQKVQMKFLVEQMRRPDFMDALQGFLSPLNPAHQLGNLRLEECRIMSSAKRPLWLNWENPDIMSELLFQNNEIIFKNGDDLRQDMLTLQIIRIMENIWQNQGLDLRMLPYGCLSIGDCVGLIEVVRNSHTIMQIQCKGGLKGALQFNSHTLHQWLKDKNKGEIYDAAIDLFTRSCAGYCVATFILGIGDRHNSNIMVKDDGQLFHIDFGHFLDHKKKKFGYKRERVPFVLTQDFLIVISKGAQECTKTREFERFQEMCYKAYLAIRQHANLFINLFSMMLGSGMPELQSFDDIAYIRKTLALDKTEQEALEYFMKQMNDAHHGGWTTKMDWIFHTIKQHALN

[7] = target: T1, Phosphatidylinositol 4,5-bisphosphate 3-kinase catalytic subunit beta isoform; experiment: Inhibition of recombinant human PI3Kbeta using PIP2 as substrate preincubated for 20 mins followed by substrate addition measured after 80 mins in presence of ATP by Kinase Glo luminescence assay
[8] = Clearance in mouse blood at 5 umol/kg, iv or 30 umol/kg, po; type: ADME, organism-based
[9] = target: Phosphatidylinositol 4,5-bisphosphate 3-kinase catalytic subunit gamma isoform (Homo sapiens, UniProt P48736); experiment: Inhibition of recombinant human PI3Kgamma using PIP2 as substrate preincubated for 20 mins followed by substrate addition measured after 80 mins in presence of ATP by Kinase Glo luminescence assay
Chain of Phosphatidylinositol 4,5-bisphosphate 3-kinase catalytic subunit gamma isoform (P48736 whole entry, canonical isoform): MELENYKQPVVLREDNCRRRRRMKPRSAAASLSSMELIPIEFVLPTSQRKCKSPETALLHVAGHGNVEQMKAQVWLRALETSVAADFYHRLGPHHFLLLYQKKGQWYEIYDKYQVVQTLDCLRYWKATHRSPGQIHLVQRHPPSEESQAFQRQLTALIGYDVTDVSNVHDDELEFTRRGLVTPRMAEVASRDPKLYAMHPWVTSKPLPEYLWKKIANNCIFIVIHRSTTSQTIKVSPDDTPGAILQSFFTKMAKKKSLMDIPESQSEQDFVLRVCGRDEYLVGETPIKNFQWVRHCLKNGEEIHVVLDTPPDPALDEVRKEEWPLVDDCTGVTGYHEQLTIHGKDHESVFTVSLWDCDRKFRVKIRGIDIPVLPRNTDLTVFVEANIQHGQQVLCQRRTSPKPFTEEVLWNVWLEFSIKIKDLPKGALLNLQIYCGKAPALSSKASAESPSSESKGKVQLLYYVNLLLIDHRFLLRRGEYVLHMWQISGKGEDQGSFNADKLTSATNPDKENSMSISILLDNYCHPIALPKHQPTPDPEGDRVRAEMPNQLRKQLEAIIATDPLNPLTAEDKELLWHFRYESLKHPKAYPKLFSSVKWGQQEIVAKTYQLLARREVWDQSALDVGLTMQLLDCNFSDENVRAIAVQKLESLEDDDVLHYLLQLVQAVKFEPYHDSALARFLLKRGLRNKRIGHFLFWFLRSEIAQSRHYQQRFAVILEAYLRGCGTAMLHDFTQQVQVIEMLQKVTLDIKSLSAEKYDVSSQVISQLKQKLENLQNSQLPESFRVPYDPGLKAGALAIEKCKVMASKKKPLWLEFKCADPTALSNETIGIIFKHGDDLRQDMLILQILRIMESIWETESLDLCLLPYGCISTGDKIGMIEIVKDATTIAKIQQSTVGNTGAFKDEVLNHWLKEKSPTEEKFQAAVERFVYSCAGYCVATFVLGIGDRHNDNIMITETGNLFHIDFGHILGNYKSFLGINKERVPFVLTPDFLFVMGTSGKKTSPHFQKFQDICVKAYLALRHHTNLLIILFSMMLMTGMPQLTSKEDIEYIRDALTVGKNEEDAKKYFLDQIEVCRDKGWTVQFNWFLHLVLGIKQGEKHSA
Summary of the method: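 Enzyme IC50 against PI3Kγ, single determination (n=1).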

[10] = Volume of distribution at steady state in mouse blood at 5 umol/kg, iv or 30 umol/kg, po; type: ADME, organism-based; details: read-out: Vdss
[11] = Fraction unbound in human plasma; type: ADME, cell-free
Summary of the method: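 Plasma protein binding in mouse, dog or human plasma, reported as fraction unbound (%).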

[12] = target: T2, Phosphatidylinositol 4,5-bisphosphate 3-kinase catalytic subunit delta isoform (Homo sapiens, UniProt O00329); experiment: Inhibition of recombinant human PI3Kdelta using PIP2 as substrate preincubated for 20 mins followed by substrate addition measured after 80 mins in presence of ATP by Kinase Glo luminescence assay
T2 sequence (O00329 whole entry): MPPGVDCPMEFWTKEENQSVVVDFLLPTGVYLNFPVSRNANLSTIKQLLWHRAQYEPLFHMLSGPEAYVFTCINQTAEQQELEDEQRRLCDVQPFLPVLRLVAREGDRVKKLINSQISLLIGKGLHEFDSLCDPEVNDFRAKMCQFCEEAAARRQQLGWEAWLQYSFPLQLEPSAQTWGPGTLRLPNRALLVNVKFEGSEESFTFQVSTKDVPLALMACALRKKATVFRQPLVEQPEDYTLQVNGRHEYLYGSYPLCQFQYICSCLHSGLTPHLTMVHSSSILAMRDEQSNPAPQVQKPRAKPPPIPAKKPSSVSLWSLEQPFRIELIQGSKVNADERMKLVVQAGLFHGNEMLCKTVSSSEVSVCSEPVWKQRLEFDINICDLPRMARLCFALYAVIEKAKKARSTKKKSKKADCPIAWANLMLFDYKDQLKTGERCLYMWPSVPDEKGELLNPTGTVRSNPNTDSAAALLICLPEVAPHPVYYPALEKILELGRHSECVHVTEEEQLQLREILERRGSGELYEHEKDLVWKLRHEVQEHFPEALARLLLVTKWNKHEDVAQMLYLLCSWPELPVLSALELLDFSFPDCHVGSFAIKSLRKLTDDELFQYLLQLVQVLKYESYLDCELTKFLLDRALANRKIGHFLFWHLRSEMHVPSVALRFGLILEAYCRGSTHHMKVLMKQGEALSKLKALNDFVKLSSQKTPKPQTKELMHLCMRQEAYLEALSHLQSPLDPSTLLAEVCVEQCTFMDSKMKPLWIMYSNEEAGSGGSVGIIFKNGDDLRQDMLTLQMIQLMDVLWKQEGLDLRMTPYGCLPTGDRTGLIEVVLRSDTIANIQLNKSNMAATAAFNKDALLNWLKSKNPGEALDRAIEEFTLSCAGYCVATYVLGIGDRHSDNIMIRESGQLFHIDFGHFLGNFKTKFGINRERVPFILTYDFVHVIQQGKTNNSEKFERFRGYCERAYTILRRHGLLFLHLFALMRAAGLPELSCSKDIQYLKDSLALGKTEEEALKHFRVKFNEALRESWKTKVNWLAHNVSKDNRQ

[13] = Intrinsic clearance in mouse hepatocytes assessed per million cells; type: ADME, cell-based, Hepatocyte; details: read-out: CLH
Summary of the method: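 Intrinsic clearance measured in mouse or dog hepatocytes, expressed as CL_int in […].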

[14] = Apparent permeability across apical to basolateral side in human Caco2 cells; details: Caco-2
[15] = AUC in mouse at 30 umol/kg, po; type: ADME; details: in vivo
Homo sapiens = species: Homo sapiens; experiment: Selectivity ratio of IC50 for PI3Kalpha mutant in human BT474 cells to IC50 for PI3Kbeta in PTEN-deficient human MDA-MB-468 cells; type: cell-based
Summary of the method: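 Ratio of two cellular IC50s. PI3Kα IC50 is from inhibition of AKT Thr308 phosphorylation in PIK3CA-mutant human breast ductal carcinoma BT474 cells. PI3Kβ IC50 is from inhibition of AKT Ser473 phosphorylation in PTEN-null breast adenocarcinoma MDA-MB-468 cells.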

| hepatocyte CLint [1] | logD [2] | IC50 [3] | IC50 [4] | bioavailability [5] | IC50 [6] | IC50 [7] | clearance [8] | IC50 [9] | Vd [10] | fraction unbound [11] | IC50 [12] | hepatocyte CLint [13] | Papp A→B [14] | AUC [15] | Compound | Ratio IC50 (Homo sapiens) |
| --- | --- | --- | --- | --- | --- | --- | --- | --- | --- | --- | --- | --- | --- | --- | --- | --- |
| 8 µL/min/1e6 cells | 2.2 | 4.5 nM | 1200 nM |  |  |  |  |  |  |  |  |  |  |  | O=C(c1cc(C2CCCN2c2ccc(F)cc2)c2oc(N3CCOCC3)cc(=O)c2c1)N1CCOCC1 (single isomer, unassigned) |  |
| < 3 µL/min/1e6 cells | 2.3 | 3 nM | 630 nM |  |  |  |  |  |  |  |  |  |  |  | O=C(c1cc(C2CCCN2c2cc(F)cc(F)c2)c2oc(N3CCOCC3)cc(=O)c2c1)N1CCC(O)CC1 (racemic) |  |
| 15 µL/min/1e6 cells | 2.5 | 1.2 nM | 91 nM |  |  |  |  |  |  |  |  |  |  |  | CN(C)C(=O)c1cc([C@H]2CCCN2c2cccc(F)c2)c2oc(N3CCOCC3)cc(=O)c2c1 |  |
|  | 3.6 |  |  |  |  |  |  |  |  |  |  |  |  |  | Cc1cc([C@@H](C)Nc2ccccc2)c2nc(N3CCOCC3)cc(=O)n2c1 |  |
| 6 µL/min/1e6 cells | 2.2 | 2.8 nM | 300 nM | 18% | 19 nM | 6.1 nM | 47 mL/min/kg | 340 nM | 0.9 L/kg | 0.11 | 5.1 nM | 134 µL/min/1e6 cells | 14 ×10⁻⁶ cm/s | 1.7 µM·h | O=C(c1cc([C@H]2CCCN2c2cccc(F)c2)c2oc(N3CCOCC3)cc(=O)c2c1)N1CCOCC1 |  |
| 11 µL/min/1e6 cells | 2.3 | 2.3 nM | 250 nM |  |  |  |  |  |  |  |  |  | 3.3 ×10⁻⁶ cm/s |  | CN1CCN(C(=O)c2cc([C@H]3CCCN3c3cc(F)cc(F)c3)c3oc(N4CCOCC4)cc(=O)c3c2)CC1 |  |
| 11 µL/min/1e6 cells |  |  | 480 nM |  |  |  |  |  |  |  |  |  |  | 6 µM·h | CN(C)C(=O)c1cc(C2CCCN2c2ccccc2)c2oc(N3CCOCC3)cc(=O)c2c1 (racemic) |  |
| 17 µL/min/1e6 cells | 2.7 | 1.2 nM | 150 nM |  |  |  |  |  |  |  |  |  | 33 ×10⁻⁶ cm/s | 2.4 µM·h | CN(C)C(=O)c1cc(C2CCCN2c2cc(F)cc(F)c2)c2oc(N3CCOCC3)cc(=O)c2c1 (racemic) |  |
| 4 µL/min/1e6 cells | 2 | 2 nM | 870 nM |  |  |  |  |  |  |  |  |  | 2.6 ×10⁻⁶ cm/s | 0.3 µM·h | CN(CCO)C(=O)c1cc(C2CCCN2c2cc(F)cc(F)c2)c2oc(N3CCOCC3)cc(=O)c2c1 (racemic) |  |
| 14 µL/min/1e6 cells |  | 3.4 nM | 180 nM |  | 24 nM | 6.7 nM |  | 330 nM |  |  | 8.2 nM |  |  | 1 µM·h | CN(C)C(=O)c1cc([C@H]2CCCN2c2ccc(F)cc2)c2oc(N3CCOCC3)cc(=O)c2c1 | 50 |
